An excerpt weighted towards active compounds, which were near 3.1% of everything screened.
Apaf-1 inh = blocks human Apaf-1 apoptosome activity; O14727; AID 489030; reconstituted apoptosome caspase-3 activity, DEVD-Rh110 fluorescence; inhibition, % at 20 µM; 0.71% of 330,000 active; active means inhibition of at least 40% at 20 µM;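 further: plate controls were DMSO wells for no effect and DEVD-CHO caspase inhibitor wells for full effect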
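System: reconstituted apoptosome with Apaf-1, cytochrome c, caspase-9, procaspase-3, dATP; Signal: Rh110 fluorescence intensity; Schedule: 30 min compound preincubation, 50 min activation, room temperature; Reagent: cytochrome c trigger plus (Z-DEVD)2-Rh110 caspase-3 substrate.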
UBC13 polyUb = inhibitors of human UBC13 polyubiquitin chain formation. P61088. inhibition, % at 20 µM. AID 485273. 0.47% of 330,000 active. TR-FRET; in the data active means inhibition above about 45%, passing the limit was not always enough
SENP6 inh = blocks the human protease SENP6; Recombinant SENP6 catalytic domain, aminoluciferin luminescence; inhibition, % at 10 µM; 1.8% of 330,000 active; AID 2599;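 active means inhibition above about 50% at the single tested dose, limit read from the data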;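 further: plate controls were DMSO wells with enzyme for no effect and DMSO wells lacking enzyme for full effect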
SENP8 block-1 = SENP8 (human) protease inhibition | recombinant SENP8, Nedd8 substrate fluorescence | inhibition, % at 20 µM | 0.64% of 360,000 active; in the data active means inhibition mostly above about 40%, no sharp cut-off; inactive means mostly below about 27%
SENP7 inh = blocks the human protease SENP7; inhibition, % at 5 µM; AID 434973; recombinant SENP7, Z-RLRGG-aminoluciferin luminescence, 40 min; Q9BQF6; 1.5% of 330,000 active;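 active means inhibition above about 50% at the single test dose, limit read from the data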;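 further: plate controls were DMSO with enzyme for no effect and no enzyme buffer wells for full effect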
SENP8 block-2 = SENP8 protease inhibition | purified SENP8, Z-RLRGG-aminoluciferin cleavage, luminescence | inhibition, % at 10 µM | 1.2% of 330,000 active | AID 2540; in the data active means inhibition above about 50%
SENP8 conf = confirmation of human SENP8 protease inhibitors; shares compounds with SENP7 inh; inhibition, % at 12.5 µM; Recombinant SENP8, Z-RLRGG-aminoluciferin luminescence, 60 min; 40% of 6,200 active;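 active means mean inhibition across replicates above about 50%, limit read from the data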
SENP6 confirm = human SENP6 inhibition, confirmed; AID 488915; 58% of 6,200 active; recombinant SENP6, Z-RLRGG-aminoluciferin luminescence; inhibition, % at 12.5 µM; shares compounds with SENP7 inh
SENP7 confirm = human SENP7 inhibition, confirmed | shares compounds with SENP7 inh | recombinant SENP7, Z-RLRGG-aminoluciferin luminescence, 40 min | inhibition, % at 12.5 µM | 69% of 6,200 active
Casp3 SENP sel = caspase-3 inhibition (SENP selectivity assay); 60% of 6,200 active; shares compounds with SENP7 inh; inhibition, % at 12.5 µM; purified caspase-3, Z-DEVD-aminoluciferin luminescence, 60 min;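 active means mean inhibition above about 50%, limit read from the data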;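 further: plate controls were enzyme with DMSO for no effect and wells without caspase-3 for full effect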
SENP luc ctr = interferes with luciferase luminescence in SENP counter-screen | shares compounds with SENP7 inh | 39% of 6,200 active | AID 488919 | inhibition, % at 12.5 µM | Pre-incubated SENP8/Z-RLRGG-aminoluciferin, luciferase luminescence interference;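 active means mean inhibition above about 50% when retested at one dose, limit read from the data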;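 further: plate controls were DMSO wells with completed reaction for no effect and substrate without enzyme for full effect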
* = called active by the depositor; x = not tested or not shown.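 How the source made its calls, unless noted: active means mean inhibition above about 50% in the one-dose retest (limit read from the data); inactive means the rest.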

SMILES | Apaf-1 inh | UBC13 polyUb | SENP6 inh | SENP8 block-1 | SENP7 inh | SENP8 block-2 | SENP8 conf | SENP6 confirm | SENP7 confirm | Casp3 SENP sel | SENP luc ctr
Cc1noc(C)c1-c1ccc(C(=O)Nc2ccccc2)c2occc12 | x | x | x | 6.4 | x | x | x | x | x | x | x
O=C(O)c1cc(/C=C/c2ccc(N3CCOCC3)cc2)nc2ccccc12 | -0.3 | -15.0 | 1.7 | -417.8 | 68.8* | 70.0* | 79.0* | 78.5* | 95.6* | 90.3* | 83.1*
NS(=O)(=O)c1ccc(Nc2nc(-c3ccc(O)cc3O)cs2)cc1 | -3.6 | 28.1 | -1.6 | 3.9 | 6.6 | 4.0 | x | x | x | x | x
COC(=O)c1ccc(-c2ccc(F)cc2)nc1C | -8.4 | -2.5 | 61.5* | 28.5 | 52.7* | 34.7 | -12.9 | 28.8 | 77.0* | 41.3 | 3.3
CC(=O)c1ccc(N(C)C)cc1 | -6.8 | 10.4 | -10.1 | 1.3 | -15.3 | -5.6 | x | x | x | x | x
COCCN1C(=O)CN(S(C)(=O)=O)CC1(C)C(=O)NC(C)C (stereo not drawn) | x | x | x | 13.0 | x | x | x | x | x | x | x
CN1N=C(C(F)(F)F)CC1=O | -3.6 | -6.0 | 3.7 | 7.0 | -2.9 | 6.8 | x | x | x | x | x
COc1ccc(C(=O)NNC(=O)c2ccccn2)cc1 | -0.3 | -11.5 | 98.6* | 7.6 | 100.2* | 97.3* | 98.3* | 98.9* | 101.9* | 97.7* | 97.5*
Cc1cc(NC(=O)c2noc3c2CCc2ccccc2-3)no1 | 14.7 | -3.5 | -28.5 | 8.0 | -1.9 | -28.0 | x | x | x | x | x
COc1cccc(C(=O)/C=C/Nc2ccc(S(=O)(=O)Nc3ncccn3)cc2)c1 | -0.1 | 0.0 | 62.5* | -385.6 | 35.4 | 20.8 | 4.3 | 4.6 | -2.1 | 20.2 | -5.0
CCc1nc2c(OCCC3CCCCC3)cccn2c1N(C)C(=O)c1cccs1 | x | x | x | 8.4 | x | x | x | x | x | x | x
Oc1c(C(c2ccccc2)N2CCCCC2)ccc2ccccc12 (stereo not drawn) | x | x | x | -4.8 | x | x | x | x | x | x | x
O=C(Nc1cccnc1)c1cc(-c2cccs2)on1 | -11.6 | -3.4 | 74.0* | -8.0 | 83.9* | 50.6* | 16.0 | 34.0 | 80.2* | 79.0* | -0.8
Nc1ncnc2c1ncn2[C@@H]1O[C@H](C(=O)Nc2ccc(C(=O)N3CCCCC3)cc2)[C@@H](O)[C@H]1O | x | x | x | 13.2 | x | x | x | x | x | x | x
Cc1ccsc1/C=N/N=C/c1sccc1C | 20.3 | -13.6 | -5.1 | 16.9 | 98.2* | 95.3* | -11.7 | 98.4* | 102.8* | 86.5* | 87.1*
OC1c2c(F)cccc2N=C2CCCCN21 (stereo not drawn) | x | x | x | -392.6 | x | x | x | x | x | x | x
O=C(Nc1ccc(-c2n[nH]c(=S)o2)cc1)c1ccccc1Br | -3.0 | 3.0 | 80.0* | -154.4 | 19.5 | 48.9 | 57.4* | 53.7* | 79.6* | 73.7* | 61.9*
COc1ccc(-c2cc(-c3cc(C)ccc3O)[nH]n2)cc1 | 30.7 | 16.1 | 72.2* | -0.8 | 61.5* | 56.0* | 75.2* | 73.6* | 87.8* | 19.3 | 38.7
COc1ccc(N2C(=O)c3ccccc3NC(=O)C2C(=O)Nc2ccc(N3CCOCC3)cc2)cc1 (stereo not drawn) | x | x | x | -24.9 | x | x | x | x | x | x | x
CCS(=O)(=O)c1ccc2oc(Nc3ccccc3Cl)nc2c1 | 4.2 | 6.2 | 94.6* | 10.5 | 92.3* | 91.4* | 73.7* | 92.1* | 99.2* | 93.6* | 26.0
Cc1ccsc1/C=N/Nc1cccc(C(=O)O)c1 | -6.5 | 3.8 | 97.9* | -40.2 | 99.7* | 97.2* | 98.0* | 98.9* | 102.2* | 97.4* | 97.8*
Brc1ccc(-n2cnc(-c3ccccc3)c2)cc1 | 13.9 | 11.7 | 71.1* | 8.4 | 79.3* | 69.2* | 61.2* | 62.0* | 91.6* | 58.9* | 17.9
C=CCNC(=S)NN=C1CCCCCCC1 | 2.4 | -6.6 | -39.5 | 5.5 | -3.8 | -11.0 | x | x | x | x | x
CCCCCCCNC(=O)C1(CC2CC(c3ccccc3)=NO2)CCNCC1 (stereo not drawn) | 23.5 | 28.8 | 3.1 | 22.0 | -1.4 | -7.1 | x | x | x | x | x
COc1ccc(/C=C(\C#N)C(=O)Nc2cccc(C)n2)cc1 | 9.0 | -3.0 | 50.5* | 8.4 | 36.2 | 50.7* | 10.9 | 17.5 | 16.5 | 10.6 | 20.8
SMILES | Apaf-1 inh | UBC13 polyUb | SENP6 inh | SENP8 block-1 | SENP7 inh | SENP8 block-2 | SENP8 conf | SENP6 confirm | SENP7 confirm | Casp3 SENP sel | SENP luc ctr
COc1ccc(C(=O)NCCNc2nc3cc(C)cc(C)c3cc2C#N)c(OC)c1 | x | x | x | -412.6 | x | x | x | x | x | x | x
O=C(O)c1cccc(Nc2ncnc3c2cnn3-c2ccccc2)c1 | -6.2 | 9.3 | 96.9* | -43.0 | 89.8* | 89.8* | 94.7* | 95.4* | 101.4* | 49.6 | 92.5*
Cc1ccc(C(=O)O/N=C(\N)c2ccccn2)c(C)c1 | 8.1 | -8.9 | 98.8* | 4.6 | 101.8* | 95.2* | 99.6* | 100.6* | 103.5* | 99.1* | 98.7*
c1cn2c(NC3CCCCC3)c(-c3ccc(SC4CCCCC4)cc3)nc2cn1 | 37.5 | 36.8 | -11.3 | -492.2 | 4.6 | -6.1 | x | x | x | x | x
CC1(C(=O)NS(=O)(=O)c2ccc(Br)cc2)CCN1C(=O)CCc1cccs1 (stereo not drawn) | x | x | x | 7.2 | x | x | x | x | x | x | x
O=S(=O)(Nc1ccc(O)c2ccccc12)c1cccs1 | 52.4* | -13.7 | 62.9* | 19.8 | 19.0 | 29.8 | 12.6 | 12.0 | -5.7 | -1.9 | -1.0
COc1ccc(C(=O)OCC(=O)Nc2ncc([N+](=O)[O-])s2)cc1OC | -9.3 | -22.2 | 3.3 | 13.7 | 7.7 | 10.9 | x | x | x | x | x
Cc1cc(C)nc(N(C#N)Cc2ccccc2C)n1 | -3.0 | 1.9 | -9.0 | 24.8 | 96.2* | 0.5 | -6.7 | -0.5 | -2.9 | -2.2 | -2.4
COc1cccc(NC(=O)c2ccc3snnc3c2)c1 | 3.8 | -1.6 | 63.9* | 33.3 | 57.5* | 48.1 | 55.5* | 52.4* | 83.9* | 74.6* | 63.8*
Cc1c(C=O)c(Cl)n(C)c(=O)c1C#N | 96.7* | -21.8 | 2.5 | -46.1 | 74.5* | 41.5 | 17.1 | 22.1 | 9.1 | 2.1 | 2.5

Screening results (PubChem)
